# Reference: ChEMBL document CHEMBL4627265, “Optimization of 8-oxoadenines with toll-like-receptor 7 and 8 activity” (Bioorg Med Chem Lett, 2020)
# Active and inactive are the calls of the source. No cut-off for these calls is given here.
# Legend:
# Assay type in all cases: cell-based
# [1] = target: T1, Toll-like receptor 7 (Homo sapiens) (UniProt Q9NYK1); experiment: Agonist activity at TLR7 in human PBMC assessed as induction of plasmacytoid dendritic cell maturation by measuring increase in MHC-1 level at 0.1 uM after 6 hrs by flow cytometry relative to control
# T1 sequence (whole entry): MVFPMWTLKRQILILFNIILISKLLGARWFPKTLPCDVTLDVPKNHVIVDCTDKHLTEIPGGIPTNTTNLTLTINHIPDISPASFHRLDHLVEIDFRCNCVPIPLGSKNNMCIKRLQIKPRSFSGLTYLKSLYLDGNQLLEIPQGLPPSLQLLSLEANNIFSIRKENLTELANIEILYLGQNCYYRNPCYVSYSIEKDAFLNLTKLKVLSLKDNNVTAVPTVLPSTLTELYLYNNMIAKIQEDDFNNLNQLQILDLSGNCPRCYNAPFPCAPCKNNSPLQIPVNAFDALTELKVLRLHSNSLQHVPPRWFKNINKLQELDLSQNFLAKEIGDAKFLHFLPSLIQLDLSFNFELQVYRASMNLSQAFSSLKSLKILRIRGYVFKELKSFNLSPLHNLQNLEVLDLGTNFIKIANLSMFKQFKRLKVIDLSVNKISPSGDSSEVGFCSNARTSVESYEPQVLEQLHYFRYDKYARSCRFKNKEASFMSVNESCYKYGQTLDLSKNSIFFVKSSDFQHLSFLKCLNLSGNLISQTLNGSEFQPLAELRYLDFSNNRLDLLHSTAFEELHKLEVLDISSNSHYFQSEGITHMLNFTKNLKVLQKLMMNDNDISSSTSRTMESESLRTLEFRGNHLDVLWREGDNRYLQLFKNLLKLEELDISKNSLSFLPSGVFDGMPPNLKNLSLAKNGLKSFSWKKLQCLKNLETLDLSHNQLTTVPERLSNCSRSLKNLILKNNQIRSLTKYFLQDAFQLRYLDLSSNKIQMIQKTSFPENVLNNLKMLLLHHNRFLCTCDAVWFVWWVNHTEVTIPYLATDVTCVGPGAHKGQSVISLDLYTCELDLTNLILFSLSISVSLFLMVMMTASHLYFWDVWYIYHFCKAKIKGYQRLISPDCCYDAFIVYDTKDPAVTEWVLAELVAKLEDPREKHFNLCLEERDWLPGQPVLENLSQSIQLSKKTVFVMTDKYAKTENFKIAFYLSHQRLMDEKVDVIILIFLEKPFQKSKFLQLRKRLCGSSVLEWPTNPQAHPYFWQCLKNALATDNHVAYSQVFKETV
# How it was run: (§1)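 hPBMCs stimulated 6 h at a single 0.1 μM dose; HLA-DR, MHC-I, CD80 and CD86 on mDCs and pDCs measured by flow cytometry, expressed as fold change versus unstimulated cells. Mean ± SD of three independent experiments in three different donors.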
# [2] = target: T1, Toll-like receptor 7 (Homo sapiens); experiment: Agonist activity at TLR7 in human PBMC assessed as induction of plasmacytoid dendritic cell maturation by measuring increase in HLA-DR level at 0.1 uM after 6 hrs by flow cytometry relative to control; how it was run: as §1
# [3] = target: T2, Toll-like receptor 7 (Homo sapiens, UniProt Q9NYK1); experiment: Agonist activity at human TLR7 expressed in HEK293 cells assessed as induction of NFKappaB activity after 24 hrs by SEAP reporter gene assay
# T2 sequence (Q9NYK1 whole entry): T1 sequence (whole entry)
# How it was run: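 HEK293 cells stably transfected with hTLR7 or hTLR8 plus an NFκB-driven SEAP reporter, treated 24 h with compound over a μM range; SEAP secretion read out. EC50 as mean ± SD of three (TLR7) or four (TLR8) independent experiments.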
# [4] = target: T1, Toll-like receptor 7 (Homo sapiens); experiment: Agonist activity at TLR7 in human PBMC assessed as IFNalpha stimulation at 10 uM
# How it was run: (§2)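 IFNα secretion by hPBMCs across a μM dose range; MEC = lowest dose tested inducing cytokine, PC = dose giving highest level, PL = peak level at 10 μM. Data representative of one of three independent donors.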
# [5] = target: T1, Toll-like receptor 7 (Homo sapiens); experiment: Agonist activity at TLR7 in human PBMC assessed as induction of plasmacytoid dendritic cell maturation by measuring increase in CD86 level at 0.1 uM after 6 hrs by flow cytometry relative to control; how it was run: as §1
# [6] = target: T1, Toll-like receptor 7 (Homo sapiens); experiment: Agonist activity at TLR7 in human PBMC assessed as induction of plasmacytoid dendritic cell maturation by measuring CD80 level at 0.1 uM after 6 hrs by flow cytometry; how it was run: as §1
# [7] = target: T1, Toll-like receptor 7 (Homo sapiens); experiment: Agonist activity at TLR7 in human PBMC assessed as induction of plasmacytoid dendritic cell maturation by measuring CD86 level at 0.1 uM after 6 hrs by flow cytometry; how it was run: as §1
# [8] = target: T3, Toll-like receptor 8 (Homo sapiens) (UniProt Q9NR97); experiment: Agonist activity at TLR8 in human PBMC assessed as TNFalpha level
# T3 sequence (whole entry): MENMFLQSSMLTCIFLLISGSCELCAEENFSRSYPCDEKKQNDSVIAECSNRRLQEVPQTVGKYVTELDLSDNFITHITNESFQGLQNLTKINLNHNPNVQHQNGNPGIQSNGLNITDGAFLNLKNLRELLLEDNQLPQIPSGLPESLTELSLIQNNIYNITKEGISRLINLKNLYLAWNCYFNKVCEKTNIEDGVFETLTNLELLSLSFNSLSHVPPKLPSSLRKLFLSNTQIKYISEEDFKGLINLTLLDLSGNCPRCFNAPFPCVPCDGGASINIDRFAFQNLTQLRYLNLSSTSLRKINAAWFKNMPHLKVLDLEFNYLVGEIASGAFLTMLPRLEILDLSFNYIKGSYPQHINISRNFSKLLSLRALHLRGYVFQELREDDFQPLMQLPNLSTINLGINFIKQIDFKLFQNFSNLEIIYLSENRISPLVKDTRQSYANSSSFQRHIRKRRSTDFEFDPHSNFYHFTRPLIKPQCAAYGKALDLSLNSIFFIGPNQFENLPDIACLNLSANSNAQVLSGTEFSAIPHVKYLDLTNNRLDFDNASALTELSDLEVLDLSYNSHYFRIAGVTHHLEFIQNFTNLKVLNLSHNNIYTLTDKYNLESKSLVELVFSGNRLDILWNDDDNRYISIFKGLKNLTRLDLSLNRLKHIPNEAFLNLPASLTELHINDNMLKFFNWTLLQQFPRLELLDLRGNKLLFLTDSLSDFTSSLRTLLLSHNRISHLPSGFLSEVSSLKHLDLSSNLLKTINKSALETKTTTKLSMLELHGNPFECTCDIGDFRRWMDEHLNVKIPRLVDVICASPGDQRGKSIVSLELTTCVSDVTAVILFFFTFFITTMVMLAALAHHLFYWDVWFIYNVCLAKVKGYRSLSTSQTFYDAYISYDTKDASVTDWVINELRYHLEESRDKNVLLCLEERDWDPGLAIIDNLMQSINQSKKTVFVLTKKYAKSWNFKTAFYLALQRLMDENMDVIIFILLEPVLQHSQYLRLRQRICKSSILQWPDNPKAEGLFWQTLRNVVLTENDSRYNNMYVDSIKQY
# How it was run: (§3)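 TNFα secretion by hPBMCs across a μM dose range; MEC = lowest dose tested inducing cytokine, PC = dose giving highest level, PL = peak level at 10 μM. Data representative of one of three independent donors.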
# [9] = target: T3, Toll-like receptor 8 (Homo sapiens); experiment: Agonist activity at TLR8 in human PBMC assessed as TNFalpha level at 10 uM; how it was run: as §3
# [10] = target: TLR7 and TLR8 (Homo sapiens) (UniProt Q9NYK1+Q9NR97); experiment: Agonist activity at TLR7/TLR8 in human PBMC assessed as IFN alpha level; how it was run: as §2
# [11] = target: Toll-like receptor 3 (Homo sapiens) (UniProt O15455); experiment: Agonist activity at human TLR3 expressed in HEK293 cells by SEAP reporter gene assay
# Sequence of Toll-like receptor 3 (Homo sapiens) (O15455 whole entry): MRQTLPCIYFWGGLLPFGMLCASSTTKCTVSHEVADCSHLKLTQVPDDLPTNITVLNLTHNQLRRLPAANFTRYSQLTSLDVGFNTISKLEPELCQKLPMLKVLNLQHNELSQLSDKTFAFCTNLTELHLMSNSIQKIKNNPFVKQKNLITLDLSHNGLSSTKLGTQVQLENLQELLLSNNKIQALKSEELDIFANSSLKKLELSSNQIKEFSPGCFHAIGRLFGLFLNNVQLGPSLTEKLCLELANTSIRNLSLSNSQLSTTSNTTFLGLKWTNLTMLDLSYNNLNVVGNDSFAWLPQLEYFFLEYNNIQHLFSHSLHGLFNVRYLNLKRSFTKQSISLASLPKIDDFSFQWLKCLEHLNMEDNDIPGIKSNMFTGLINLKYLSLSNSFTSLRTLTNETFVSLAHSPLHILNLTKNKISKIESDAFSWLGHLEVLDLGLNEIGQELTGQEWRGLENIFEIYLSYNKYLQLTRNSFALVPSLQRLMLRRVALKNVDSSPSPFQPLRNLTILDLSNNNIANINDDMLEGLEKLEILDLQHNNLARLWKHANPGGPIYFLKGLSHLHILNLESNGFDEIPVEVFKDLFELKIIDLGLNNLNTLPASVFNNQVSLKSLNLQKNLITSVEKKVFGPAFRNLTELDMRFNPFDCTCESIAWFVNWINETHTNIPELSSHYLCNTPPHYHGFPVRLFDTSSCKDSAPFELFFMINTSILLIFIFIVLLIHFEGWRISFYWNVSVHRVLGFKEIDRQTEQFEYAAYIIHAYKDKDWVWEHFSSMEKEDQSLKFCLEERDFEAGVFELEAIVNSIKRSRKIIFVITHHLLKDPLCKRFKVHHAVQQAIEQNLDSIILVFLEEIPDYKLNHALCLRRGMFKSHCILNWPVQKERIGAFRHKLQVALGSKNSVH
# [12] = target: T4, Toll-like receptor 9 (Homo sapiens) (UniProt Q9NR96); experiment: Agonist activity at human TLR9 expressed in HEK293 cells by SEAP reporter gene assay
# T4 sequence (whole entry): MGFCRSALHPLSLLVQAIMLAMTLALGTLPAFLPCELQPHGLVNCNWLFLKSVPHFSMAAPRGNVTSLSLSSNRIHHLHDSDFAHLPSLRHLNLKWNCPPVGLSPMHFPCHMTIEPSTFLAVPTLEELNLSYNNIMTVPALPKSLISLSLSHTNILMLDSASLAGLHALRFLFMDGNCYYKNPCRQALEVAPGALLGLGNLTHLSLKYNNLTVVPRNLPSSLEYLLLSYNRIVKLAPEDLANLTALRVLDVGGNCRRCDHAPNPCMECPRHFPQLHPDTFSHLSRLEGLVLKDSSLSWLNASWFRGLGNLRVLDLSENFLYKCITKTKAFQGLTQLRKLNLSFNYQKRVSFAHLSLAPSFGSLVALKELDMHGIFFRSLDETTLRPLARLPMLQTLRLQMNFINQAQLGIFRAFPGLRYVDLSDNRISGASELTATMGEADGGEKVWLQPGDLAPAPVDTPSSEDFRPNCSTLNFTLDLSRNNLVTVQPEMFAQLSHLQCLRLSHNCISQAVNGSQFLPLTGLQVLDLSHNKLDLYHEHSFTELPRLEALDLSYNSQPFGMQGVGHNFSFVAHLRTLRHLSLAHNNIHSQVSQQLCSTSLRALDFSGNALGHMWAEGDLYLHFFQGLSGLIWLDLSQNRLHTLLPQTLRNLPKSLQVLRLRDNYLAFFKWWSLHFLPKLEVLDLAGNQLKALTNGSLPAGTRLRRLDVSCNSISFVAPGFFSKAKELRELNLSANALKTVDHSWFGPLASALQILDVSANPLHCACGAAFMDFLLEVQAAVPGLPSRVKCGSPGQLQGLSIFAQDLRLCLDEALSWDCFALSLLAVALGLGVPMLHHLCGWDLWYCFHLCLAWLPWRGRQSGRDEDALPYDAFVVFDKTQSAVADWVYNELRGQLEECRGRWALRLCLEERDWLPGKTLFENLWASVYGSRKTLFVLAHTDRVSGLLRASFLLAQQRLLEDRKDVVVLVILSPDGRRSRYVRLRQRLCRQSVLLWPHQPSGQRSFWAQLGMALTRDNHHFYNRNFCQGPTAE
# [13] = target: T3, Toll-like receptor 8 (Homo sapiens); experiment: Agonist activity at TLR8 in human PBMC assessed as induction of myeloid dendritic cell maturation by measuring HLA-DR level at 0.1 uM after 6 hrs by flow cytometry; how it was run: as §1
# [14] = target: T3, Toll-like receptor 8 (Homo sapiens); experiment: Agonist activity at TLR8 in human PBMC assessed as induction of myeloid dendritic cell maturation by measuring CD86 level at 0.1 uM after 6 hrs by flow cytometry; how it was run: as §1
SMILES,fold change (FC) [1],fold change (FC) [2],EC50 [3] [µM],Activity [4] [pg/mL],fold change (FC) [5],Activity [6],Activity [7],MEC [8] [µM],Activity [9] [pg/mL],ECmax [10] [µM],MEC [10] [µM],Activity [11],Activity [12],Activity [13],Activity [14]
CCC[C@H](C)Oc1nc(N)c2[nH]c(=O)n(CCCCCC3CCNCC3)c2n1,1.7 to 2.3,1.7 to 2.3,0.24,2640,–,–,–,–,–,–,–,–,–,–,–
CCC[C@H](C)Oc1nc(N)c2[nH]c(=O)n(CC3CCN(CCN)CC3)c2n1,–,–,6.71,4420,–,–,–,–,–,–,–,–,–,–,–
CCCCOc1nc(N)c2[nH]c(=O)n(CC3CCN(CCN)CC3)c2n1,1.5 to 1.7,1.5 to 1.7,30,3040,1.7 to 2.3,inactive,inactive,–,–,–,–,–,–,–,–
CCCCOc1nc(N)c2[nH]c(=O)n(CCCCCC3CCNCC3)c2n1,1.7 to 2.3,1.7 to 2.3,0.45,4680,–,–,–,–,–,–,–,–,–,–,–
CCCCNc1nc(N)c2[nH]c(=O)n(CC3CCNCC3)c2n1,–,–,40,5980,–,–,–,–,–,–,–,–,–,–,–
COCCOc1nc(N)c2[nH]c(=O)n(Cc3ccccc3)c2n1,–,–,1.17,1440,–,–,–,2,1660,0.08,0.08,–,–,–,–
CCCCOc1nc(N)c2[nH]c(=O)n(CC3CCNCC3)c2n1,1.2 to 2.4,1.2 to 2.4,19.8,5900,1.4,–,–,–,–,–,–,inactive,inactive,–,–
CCCCOc1nc(N)c2[nH]c(=O)n(CC3CCN(CCO)CC3)c2n1,1.5 to 1.7,1.5 to 1.7,23.1,4730,1.7 to 2.3,inactive,inactive,10,2740,0.4,0.4,–,–,inactive,inactive
CCC[C@@H](C)Oc1nc(N)c2[nH]c(=O)n(CC3CCNCC3)c2n1,1.2 to 2.4,1.2 to 2.4,35.8,6210,–,inactive,inactive,–,–,–,–,inactive,inactive,–,–
CCC[C@H](C)Oc1nc(N)c2[nH]c(=O)n(CC3CCNCC3)c2n1,1.2 to 2.4,1.2 to 2.4,2.68,5470,2,–,–,–,–,–,–,inactive,inactive,–,–
